The list is not random: actives were taken first. Their share in the collection is about 4.9%.
PHOSPHO1 block: PHOSPHO1 (human) inhibition; Q8TCT1; recombinant PHOSPHO1, absorbance phosphatase assay; inhibition, % at 13.3 µM; 290,000 compounds, 1.1% hits; AID 1565; in the data active = inhibition above about 60%
Target sequence (Q8TCT1 whole entry, looked up): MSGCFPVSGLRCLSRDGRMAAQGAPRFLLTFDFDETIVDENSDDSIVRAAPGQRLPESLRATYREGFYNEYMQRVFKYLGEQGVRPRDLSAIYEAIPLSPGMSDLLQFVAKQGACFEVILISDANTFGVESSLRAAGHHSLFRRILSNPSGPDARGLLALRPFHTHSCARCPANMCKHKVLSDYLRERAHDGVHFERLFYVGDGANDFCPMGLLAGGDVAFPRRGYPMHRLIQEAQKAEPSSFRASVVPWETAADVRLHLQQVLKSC
CHT block: inhibits the human high affinity choline transporter; 310,000 compounds, 0.86% hits; B-score at 10 µM; Q9GZV3; CHT-expressing cells, membrane potential dye, choline response; hits give low values;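 active = B-score over 3 SD under the library average, and starting fluorescence ratio not unusually high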;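 note: choline stimulus applied at its EC90 after an EC20 pre-addition; B-score computed on integrated fluorescence ratio after choline addition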
HSF1 inh: HSF1 inhibition | AID 2098 | NIH3T3-HGL HSE-luciferase, MG132-induced, luminescence 8 h; hits give low values | activity change, negative = inhibition, % at 7.5 µM (by protocol) | 300,000 compounds, 0.77% hits;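 active = more than half of replicate wells show activity change below -50%, luminescence cut by over half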;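 note: luciferase reports HSF-1 transcriptional activity via heat shock element; 0% = median of DMSO wells and -100% = zero luminescence signal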
Lipid droplet: hepatic lipid droplet formation modulation | 240,000 compounds, 0.4% hits | AML12 mouse hepatocytes, oleate lipid droplets, BODIPY imaging | AID 1656 | inhibition, % at 6.5 µM;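 active = lipid droplet intensity inhibited by at least 50%, with more than 500 cells counted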
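Technique: fluorescence imaging, 20x objective, two fields per well / Assay system: AML12 hepatocytes (mouse) / Measure: % inhibition of lipid droplet signal / Doses: 6.5 µM single-point dosing / Incubation: overnight exposure / Reagent: 100 µM oleic acid challenge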
CHT allo act: allosterically activates the human high affinity choline transporter; B-score at 10 µM; Q9GZV3; 310,000 compounds, 0.49% hits; AID 488977; CHT-expressing cells, membrane potential dye, choline EC20; hits give high values; LV-AA mutant CHT in HEK293 cells;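 active = initial fluorescence not abnormally high and integrated response B-score, plate-corrected, over 3 SD above library mean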
HSF1 activator: increases HSF-1 driven luciferase reporter signal. AID 504408. NIH3T3-HGL HSF-1 luciferase reporter, MG132, 8 h; 100% = twice DMSO control signal. 300,000 compounds, 1.7% hits. activation, % at 9 µM;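 active = mean replicate activation of at least 50% with a set share of replicates each reaching 50%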;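 note: 0% = median of the neutral control wells and 100% = twice that signal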
* hit, by the source's call.

What do the screens show for `CCCCN(CC)CCCNC(=S)Nc1ccc2nc(N3CCN(CC)CC3)cc(C)c2c1`?
PHOSPHO1 block: 28; CHT block: -11*; HSF1 inh: -10; Lipid droplet: -2; CHT allo act: inactive; HSF1 activator: -2

Results for CCn1c(C)cc(O)cc1=O ?
PHOSPHO1 block: 24; CHT block: inactive; HSF1 inh: -3; Lipid droplet: -23; CHT allo act: inactive; HSF1 activator: 25

How did Cc1cc(C)c2cc(CN(Cc3ccco3)C(=S)NCC3CCCO3)c(=O)[nH]c2c1 (configuration not stated) do in these assays?
PHOSPHO1 block: 12; CHT block: inactive; HSF1 inh: 193; Lipid droplet: -5; CHT allo act: inactive; HSF1 activator: 299*

How did COc1cc(C)c(S(=O)(=O)N2CCN=C2c2ccccc2)cc1C do in these assays?
PHOSPHO1 block: -6; CHT block: inactive; HSF1 inh: 10; Lipid droplet: -21; CHT allo act: inactive; HSF1 activator: 56*

Results for O=C(CSc1ncn[nH]1)c1ccccc1 ?
PHOSPHO1 block: 95*; CHT block: inactive; HSF1 inh: 1; CHT allo act: inactive; HSF1 activator: 4

What do the screens show for `O=C(NN1CC(C(=O)OCc2ccc(Cl)cc2Cl)CC1=O)c1ccccc1` (configuration not stated)?
PHOSPHO1 block: 61*; CHT block: inactive; HSF1 inh: -8; Lipid droplet: -1; CHT allo act: inactive; HSF1 activator: 1

Results for Cc1ccc(N2CCN(CC(=O)Nc3c(C(=O)C4CC4)oc4ccccc34)CC2)cc1 ?
PHOSPHO1 block: 25

How did Nc1nnc(-c2ccncc2)s1 do in these assays?
PHOSPHO1 block: 25; CHT block: inactive; HSF1 inh: -16; CHT allo act: inactive; HSF1 activator: -7

Results for CCOC(=O)C1CCN(C2=C(NS(=O)(=O)c3ccc(Cl)cc3)C(=O)c3ccccc3C2=O)CC1 ?
PHOSPHO1 block: -128; CHT block: inactive; HSF1 inh: 6; Lipid droplet: 3; CHT allo act: inactive; HSF1 activator: -14

Results for N#Cc1c(N)sc2c1CCCCCC2 ?
PHOSPHO1 block: 80*; CHT block: inactive; HSF1 inh: -2; CHT allo act: inactive; HSF1 activator: -5

Results for CCCCN(C)C(=O)c1c[nH]c2ccc(S(=O)(=O)N3CCOCC3)cc2c1=O ?
PHOSPHO1 block: -15; CHT block: inactive; HSF1 inh: 3; Lipid droplet: -11; CHT allo act: inactive; HSF1 activator: 4

How did COc1cccc(-n2c(COc3ccc(C)cc3)nnc2SCC(=O)O)c1 do in these assays?
PHOSPHO1 block: 74*; CHT block: inactive; HSF1 inh: -3; CHT allo act: inactive; HSF1 activator: -10

What do the screens show for `CC(C)CCN(C(=O)CNC(=O)c1cccs1)C(C(=O)NC1CCCCC1)c1cccnc1` (configuration not stated)?
PHOSPHO1 block: 30; CHT block: inactive; HSF1 inh: -70*; Lipid droplet: 4; CHT allo act: inactive; HSF1 activator: -76

How did COc1cccc(-c2ocnc2C(=O)Nc2ccc3c(c2)CCC3)c1 do in these assays?
PHOSPHO1 block: 2; CHT block: inactive; HSF1 inh: 5; Lipid droplet: 2; CHT allo act: inactive; HSF1 activator: 29

What do the screens show for `O=C(O)c1cccc(NC(=S)NC(=O)c2ccc(-c3ccccc3)cc2)c1`?
PHOSPHO1 block: 22; CHT block: inactive; HSF1 inh: -58*; Lipid droplet: -1; CHT allo act: inactive; HSF1 activator: -67

What do the screens show for `CCOc1ccc(N2C(=O)CNC2=S)cc1`?
PHOSPHO1 block: 34; CHT block: inactive; HSF1 inh: 3; Lipid droplet: 18; CHT allo act: inactive; HSF1 activator: 1

How did COC(=O)c1sc2ncn(N)c(=O)c2c1C do in these assays?
PHOSPHO1 block: 40; CHT block: inactive; HSF1 inh: -24; Lipid droplet: -1; CHT allo act: inactive; HSF1 activator: -43

What do the screens show for `Cc1oc(-c2cccc(Cl)c2)nc1CS(=O)(=O)CC(=O)NC1CC1`?
PHOSPHO1 block: 20; CHT block: inactive; HSF1 inh: 25; Lipid droplet: -6; CHT allo act: inactive; HSF1 activator: 57*

What do the screens show for `CC(c1ccncc1)C(C)c1ccncc1` (configuration not stated)?
CHT block: inactive; HSF1 inh: 0; CHT allo act: inactive; HSF1 activator: -1

Results for COc1ccc(/C(N)=N/OC(=O)COc2ccccc2Cl)cc1 ?
PHOSPHO1 block: -8; CHT block: inactive; HSF1 inh: 32; Lipid droplet: 20; CHT allo act: inactive; HSF1 activator: 58*

Results for CCOC(=S)SCC(=O)Nc1nccs1 ?
PHOSPHO1 block: -9; CHT block: inactive; HSF1 inh: 84; Lipid droplet: 16; CHT allo act: inactive; HSF1 activator: 115*

What do the screens show for `C/C(=N\Nc1cccc2cccnc12)c1ccc[nH]1`?
PHOSPHO1 block: 37; CHT block: inactive; HSF1 inh: 36; CHT allo act: inactive; HSF1 activator: 63*

What do the screens show for `CS(=O)(=O)c1ccc(NC(=O)c2ccc3c(c2)S(=O)(=O)N=C2CCCCCN23)cc1`?
CHT block: inactive; HSF1 inh: -54*; CHT allo act: inactive; HSF1 activator: -65

Results for COc1ccccc1CNC(=O)COC(=O)c1cc([N+](=O)[O-])ccc1N1CCOCC1 ?
PHOSPHO1 block: 5; CHT block: inactive; HSF1 inh: -2; Lipid droplet: 0; CHT allo act: inactive; HSF1 activator: 11

Results for CCc1cccc(NC(=O)c2cccc(S(=O)(=O)N3CCN(C)CC3)c2)c1 ?
PHOSPHO1 block: 37; CHT block: inactive; HSF1 inh: 33; Lipid droplet: -2; CHT allo act: inactive; HSF1 activator: 78*

How did COc1ccccc1N(CC(=O)NCC1CCCO1)C(=O)Cn1nnc(-c2cccs2)n1 (configuration not stated) do in these assays?
PHOSPHO1 block: 53; CHT block: inactive; HSF1 inh: 8; Lipid droplet: 0; CHT allo act: inactive; HSF1 activator: 45

What do the screens show for `O=C(CN1C(=O)NC2(CCOc3ccccc32)C1=O)c1ccc(Cl)cc1` (configuration not stated)?
CHT block: inactive; HSF1 inh: 4; CHT allo act: inactive; HSF1 activator: 14

High-throughput results (PubChem)
